Test results as given in ChEMBL document CHEMBL5705892, “MK-2206, an allosteric Akt inhibitor, enhances antitumor efficacy by standard chemotherapeutic agents or molecular targeted drugs in vitro and in vivo” (Mol Cancer Ther, 2010).
pIC50: −log10 of the molar value. Activity calls are given as the source filed them. No cut-off for these calls is given here.

Legend:
NCI-N87 = assay: Antiproliferative activity against human NCI-N87 cells assessed as reduction in cell proliferation measured after 72 hrs by celltiter-glo assay; format: functional, cell-based; conditions: NCI-N87, 72 h
Procedure, shortened: (§1)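 Cells in RPMI 1640 with 10% heat-inactivated FBS at 37°C and 5% CO₂ were seeded at 2 to 3 × 10³ per well. […] Growth was read as cellular ATP by CellTiter-Glo.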

SK-BR-3 [1] = assay: Synergistic antiproliferative activity against human SK-BR-3 cells assessed as combination index at ED75 measured after 72 hrs in presence of docetaxel by celltiter-glo assay; format: functional
[2] = Toxicity in human NCI-H292 cells xenografted CD-1 mouse assessed as death at 120 mg/kg, po administered 3 times per week for 2 weeks starting 2 hrs post-erlotinib treatment and measured during compound dosing; format: organism-based; conditions: in vivo, 336 h
Procedure, shortened: (§2)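 NCI-H292 cells in 50% Matrigel/PBS injected s.c. into flank of female CD1-nude mice; dosing began after 2 wk at mean tumour 0.2 cm³, n = 5/group. […] Body weight and signs monitored; treatment ended day 16.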

SK-BR-3 [3] = assay: Synergistic antiproliferative activity against human SK-BR-3 cells assessed as combination index at ED50 treated 24 hrs prior to lapatinib and measured after 72 hrs by celltiter-glo assay; format: functional; conditions: time 96 hrs
HCC1954 [4] = assay: Synergistic antiproliferative activity against lapatinib pretreated human HCC1954 cells assessed as combination index at ED90 measured after 72 hrs by celltiter-glo assay; format: functional
[5] = target: RAC-alpha serine/threonine-protein kinase (Homo sapiens) (UniProt P31749); assay: Inhibition of AKT phosphorylation at S473 residue in human NCI-H1993 cells at 3 umol/L measured after 4 to 24 hrs in presence of carboplatin by MSD assay; conditions: time 4-24 hrs
NCI-H661 = assay: Synergistic antiproliferative activity against human NCI-H661 cells assessed as combination index at ED25 to ED90 measured after 72 hrs in presence of gemcitabine by celltiter-glo assay; format: functional
NCI-H1299 = assay: Synergistic antiproliferative activity against human NCI-H1299 cells assessed as combination index at ED90 measured after 72 hrs in presence of erlotinib by celltiter-glo assay; format: functional
A2780 = assay: Cell cycle arrest in human A2780 cells assessed as increase in accumulation of cells at sub-G1 phase measured after 72 hrs in presence of 5-FU by propidium iodide staining based flow cytometry; format: functional
HCC1954 [6] = assay: Synergistic antiproliferative activity against human HCC1954 cells assessed as combination index at ED50 measured after 96 hrs in presence of lapatinib by celltiter-glo assay; format: functional
SK-BR-3 [7] = assay: Antiproliferative activity against human SK-BR-3 cells assessed as reduction in cell proliferation measured after 72 hrs by celltiter-glo assay; format: functional, cell-based; conditions: SK-BR-3, 72 h; procedure, shortened: as §1
SK-OV-3 [8] = assay: Synergistic antiproliferative activity against lapatinib pretreated human SK-OV-3 cells assessed as combination index at ED90 measured after 72 hrs by celltiter-glo assay; format: functional
[9] = target: RAC-alpha serine/threonine-protein kinase (Homo sapiens) (UniProt P31749); assay: Inhibition of AKT in human HCC827 cells assessed as reduction in S6 phosphorylation at S240/S244 residues at 5 umol/L measured after 5 hrs in presence of erlotinib by Western blot analysis; format: cell-based; conditions: dose 5.0 µmol/L
HCC827 = assay: Synergistic antiproliferative activity against human HCC827 cells assessed as combination index at ED75 measured after 72 hrs in presence of erlotinib by celltiter-glo assay; format: functional
Procedure, shortened: (§3)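 Cells grown in RPMI 1640 with 10% heat-inactivated FBS at 37°C, 5% CO₂. Seeded at 2 to 3 × 10³ per well; drugs added 24 h later. […] Viability read as cellular ATP by CellTiter-Glo. CI calculated by Chou–Talalay from median-effect plots at ED50, ED75 and ED90.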

BT-474 = assay: Synergistic antiproliferative activity against human BT-474 cells assessed as combination index at ED90 measured after 72 hrs in presence of docetaxel by celltiter-glo assay; format: functional; procedure, shortened: as §3
HCC70 = assay: Synergistic antiproliferative activity against lapatinib pretreated human HCC70 cells assessed as combination index at ED50 measured after 72 hrs by celltiter-glo assay; format: functional
[10] = Toxicity in human NCI-H460 cells xenografted CD1 nude mouse assessed as body weight loss at 120 mg/kg, po administered 3 times per week for 2 weeks measured on day 14 to 16; format: organism-based; conditions: in vivo, 336 h, time 14-16 day
Procedure, shortened: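 NCI-H460 cells in 50% Matrigel/PBS injected s.c. into flank of CD1-nude mice; randomized at mean tumour 0.2 cm³ (n = 5). MK-2206 in 30% Captisol, 120 mg/kg p.o. days 0, 2, 4, 7, 9, 11. Carboplatin 50 mg/kg i.v. in saline days 0 and 7 (from day 12 after implant), or gemcitabine 100 mg/kg i.v. in saline days 0 and 7 (from day 8). Body weight monitored.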

MDA-MB-468 = assay: Synergistic antiproliferative activity against human MDA-MB-468 cells assessed as combination index at ED50 measured after 72 hrs in presence of lapatinib by celltiter-glo assay; format: functional; procedure, shortened: as §3
SK-OV-3 [11] = assay: Synergistic antiproliferative activity against human SK-OV-3 cells assessed as combination index at ED50 treated 24 hrs prior to lapatinib and measured after 72 hrs by celltiter-glo assay; format: functional; conditions: time 96 hrs
Calu-6 = assay: Synergistic antiproliferative activity against human Calu-6 cells assessed as combination index at ED90 measured after 72 hrs in presence of erlotinib by celltiter-glo assay; format: functional; procedure, shortened: as §3
HCC1954 [12] = assay: Synergistic antiproliferative activity against human HCC1954 cells assessed as combination index at ED50 measured after 72 hrs in presence of lapatinib by celltiter-glo assay; format: functional; procedure, shortened: as §3
[13] = Toxicity in human NCI-H292 cells xenografted CD-1 mouse assessed as death at 360 mg/kg, po administered once a week for 2 weeks and measured during compound dosing; format: organism-based; conditions: in vivo, 336 h; procedure, shortened: as §2
HCC1954 [14] = assay: Synergistic antiproliferative activity against lapatinib pretreated human HCC1954 cells assessed as combination index at ED50 measured after 72 hrs by celltiter-glo assay; format: functional
NCI-H1993 = assay: Induction of apoptosis in human NCI-H1993 cells assessed as fold induction of capsase-3/7 activity measured after 24 to 48 hrs in presence of gemcitabine by caspase-glo 3/7 assay; format: functional; conditions: time 24-48 hrs
HCC1954 [15] = assay: Synergistic antiproliferative activity against human HCC1954 cells assessed as combination index at ED50 treated 24 hrs prior to lapatinib and measured after 72 hrs by celltiter-glo assay; format: functional; conditions: time 96 hrs
ZR-75-1 = assay: Synergistic antiproliferative activity against human ZR-75-1 cells assessed as combination index at ED90 measured after 72 hrs in presence of docetaxel by celltiter-glo assay; format: functional
SK-OV-3 [16] = assay: Synergistic antiproliferative activity against human SK-OV-3 cells assessed as combination index at ED90 measured after 96 hrs in presence of lapatinib by celltiter-glo assay; format: functional
NCI-H460 [17] = assay: Synergistic antiproliferative activity against human NCI-H460 cells assessed as combination index at ED50 measured after 72 hrs in presence of 5-FU by celltiter-glo assay; format: functional
NCI-H460 [18] = assay: Induction of apoptosis in human NCI-H460 cells assessed as fold induction of capsase-3/7 activity measured after 24 to 48 hrs in presence of gemcitabine by caspase-glo 3/7 assay; format: functional; conditions: time 24-48 hrs

Chain of RAC-alpha serine/threonine-protein kinase (Homo sapiens) (P31749 whole entry): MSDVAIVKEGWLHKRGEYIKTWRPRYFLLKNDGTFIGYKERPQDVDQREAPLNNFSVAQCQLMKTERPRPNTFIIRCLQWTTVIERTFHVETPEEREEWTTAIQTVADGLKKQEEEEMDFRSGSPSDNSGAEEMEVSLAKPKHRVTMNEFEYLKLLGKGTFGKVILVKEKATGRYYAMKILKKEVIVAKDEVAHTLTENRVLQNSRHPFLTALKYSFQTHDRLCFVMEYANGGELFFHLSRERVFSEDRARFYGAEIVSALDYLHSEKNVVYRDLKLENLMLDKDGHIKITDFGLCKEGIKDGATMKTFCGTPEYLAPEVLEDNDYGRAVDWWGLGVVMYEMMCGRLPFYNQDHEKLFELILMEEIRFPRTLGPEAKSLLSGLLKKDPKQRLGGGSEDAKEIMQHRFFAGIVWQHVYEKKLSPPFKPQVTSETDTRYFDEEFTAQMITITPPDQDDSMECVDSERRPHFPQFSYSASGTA

With Cl.NC1(c2ccc(-c3nc4ccn5c(=O)[nH]nc5c4cc3-c3ccccc3)cc2)CCC1 the pIC50 (NCI-N87) was 5.80, the CI75 (SK-BR-3 [1]) was 0.7 and the Activity [2] was “Non-Toxic”. For the same compound, the CI50 (SK-BR-3 [3]) was 0.18, the CI90 (HCC1954 [4]) was 0.18 and the inhibition [5] was “Active”. For the same compound, the CI (NCI-H661) was 0.53, the CI90 (NCI-H1299) was 0.52 and the Activity (A2780) was “Dose-Dependent Effect”. The CI50 (HCC1954 [6]) was 0.18, the pIC50 (SK-BR-3 [7]) was 7.00 and the CI90 (SK-OV-3 [8]) was 0.18. For the same compound, the inhibition [9] was “Active”, the CI75 (HCC827) was 0.18 and the CI90 (BT-474) was 0.7. The CI50 (HCC70) was 0.18, the Activity [10] was “Non-Toxic” and the CI50 (MDA-MB-468) was 0.42. For the same compound, the CI50 (SK-OV-3 [11]) was 0.18, the CI90 (Calu-6) was 0.13 and the CI50 (HCC1954 [12]) was 0.18. The Activity [13] was “Non-Toxic”, the CI50 (HCC1954 [14]) was 0.18 and the “fold change (FC)” value (NCI-H1993) was 1.2. For the same compound, the CI50 (HCC1954 [15]) was 0.18, the CI90 (ZR-75-1) was 0.4 and the CI90 (SK-OV-3 [16]) was 0.18. The CI50 (NCI-H460 [17]) was 0.66 and the “fold change (FC)” value (NCI-H460 [18]) was 1.6.
